Measured values published in ChEMBL document CHEMBL3797026, “Caatinga plants: Natural and semi-synthetic compounds potentially active against Trichomonas vaginalis” (Bioorg Med Chem Lett, 2016).
Converted amounts (≈) assume the structure as drawn. The source made the active and inactive calls. No cut-off for these calls is given here.

How the values were obtained:
Trichomonas vaginalis [1] = assay: Antitrichomonal activity against metronidazole-sensitive Trichomonas vaginalis ATCC 30236 clinical isolate trophozoites assessed as parasite viability at 100 uM after 24 hrs by trypan blue dye based hemocytometry; format: functional
Summary of the method: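 Single-concentration screen at 100 µM with trophozoites at 1.0 × 10^5/mL. Incubation was 24 h at 37 °C in 5.0% CO2, with a 0.62% DMSO vehicle control and 100 µM metronidazole as positive control. Viable parasites were counted by hemocytometer using motility, normal morphology and 0.2% trypan blue exclusion, and reported as % of untreated. Three experiments were run in triplicate.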

Trichomonas vaginalis [2] = assay: Antitrichomonal activity against metronidazole-resistant Trichomonas vaginalis TV-LACM2R clinical isolate trophozoites assessed as reduction in parasite viability at 15 uM after 24 hrs by trypan blue dye based hemocytometry; format: functional
Summary of the method: (§1)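 Trophozoites at 1.0 × 10^5/mL were incubated 24 h at 37 °C in 5.0% CO2. Viable parasites were counted by hemocytometer, judged by motility, normal morphology and exclusion of 0.2% trypan blue. Viability is expressed as a percentage of untreated parasites. Three independent parasite suspensions were each run in triplicate, reported as mean ± SD.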

Trichomonas vaginalis [3] = assay: Antitrichomonal activity against metronidazole-resistant Trichomonas vaginalis TV-LACM2R clinical isolate trophozoites; format: functional
HeLa [4] = assay: Cytotoxicity against human HeLa cells assessed as reduction in cell viability at 50 uM after 48 hrs by MTT assay; format: cell-based
Summary of the method: (§2)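 MTT assay: cells were grown in DMEM with 10% FBS at 37 °C in 5% CO2 and seeded at 3.0 × 10^4 or 1.0 × 10^4 cells/well overnight. Medium was replaced with fresh medium with or without 50 µM, with 0.2% Triton X-100 as positive control, for 24 or 48 h. MTT (0.5 mg/mL) was added for 1 h, formazan was dissolved in DMSO and read at 570 nm. Triplicates.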

Trichomonas vaginalis [5] = assay: Antitrichomonal activity against metronidazole-resistant Trichomonas vaginalis TV-LACM2R clinical isolate trophozoites assessed as reduction in parasite viability at 12.5 uM after 24 hrs by trypan blue dye based hemocytometry; format: functional, organism-based; summary of the method: as §1
Trichomonas vaginalis [6] = assay: Antitrichomonal activity against metronidazole-sensitive Trichomonas vaginalis ATCC 30236 clinical isolate trophozoites assessed as undulating membrane at 50 uM after 2 hrs by scanning electron microscopic analysis; format: functional, organism-based
Summary of the method: (§3)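 Scanning EM: trophozoites (1.0 × 10^5/mL) were treated or not with 50 µM. They were fixed in 2.5% glutaraldehyde in 0.1 M sodium cacodylate pH 7.2, post-fixed in 1.0% OsO4 in the same buffer, and dehydrated in acetone. Untreated trophozoites served as control.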

[7] = Cytotoxicity against HMVII cells assessed as reduction in cell viability after 48 hrs by MTT assay; format: cell-based, HMV-2; details: human
[8] = Cytotoxicity against HMVII cells assessed as reduction in cell viability at 50 uM after 48 hrs by MTT assay; format: cell-based; details: human, hmv-2, 48 h; summary of the method: as §2
Trichomonas vaginalis [9] = assay: Antitrichomonal activity against metronidazole-sensitive Trichomonas vaginalis ATCC 30236 clinical isolate trophozoites assessed as appearance of flagella at 50 uM after 2 hrs by scanning electron microscopic analysis; format: functional, organism-based; summary of the method: as §3
Trichomonas vaginalis [10] = assay: Antitrichomonal activity against metronidazole-sensitive Trichomonas vaginalis ATCC 30236 clinical isolate trophozoites assessed as membrane projections and holes at 50 uM after 2 hrs by scanning microscopic analysis; format: functional, organism-based; summary of the method: as §3
Trichomonas vaginalis [11] = assay: Antitrichomonal activity against metronidazole-sensitive Trichomonas vaginalis ATCC 30236 clinical isolate trophozoites assessed as decrease in parasite viability at 50 to 100 uM after 24 hrs by trypan blue dye based hemocytometry; format: functional, organism-based
Summary of the method: (§4)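 Trophozoites (1.0 × 10^5/mL) were cultured in TYM and exposed to a dilution series from 100 to 0.78 µM for 24 h. Viable counts were taken by hemocytometer with 0.2% trypan blue exclusion and compared with untreated parasites. To confirm the MIC, parasites were transferred to fresh TYM medium. Triplicates were run with three independent cultures.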

Trichomonas vaginalis [12] = assay: Antitrichomonal activity against metronidazole-sensitive Trichomonas vaginalis ATCC 30236 clinical isolate trophozoites assessed as reduction of parasite viability after 2 hrs by FDA/PI dye staining based flow cytometry relative to control; format: functional
Summary of the method: (§5)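 Flow cytometry: parasites were exposed or not to 50 µM for 0, 2, 4, 6 and 12 h, then co-stained with FDA and PI (10 µg/mL each) for 20 min. FDA-retaining cells with intact membranes were scored viable and PI-positive cells nonviable. Three parasite suspensions were tested in triplicate.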

[13] = Selectivity index, ratio of CC50 for african green monkey Vero cells to IC50 for metronidazole-sensitive Trichomonas vaginalis ATCC 30236 clinical isolate trophozoites after 24 hrs; format: functional
Summary of the method: (§6)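 Selectivity index calculated as CC50 in the mammalian line (MTT, 24 or 48 h exposure) divided by the anti-T. vaginalis IC50.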

HeLa [14] = assay: Cytotoxicity against human HeLa cells assessed as reduction in cell viability at 50 uM after 24 hrs by MTT assay; format: cell-based; summary of the method: as §2
Trichomonas vaginalis [15] = assay: Antitrichomonal activity against metronidazole-sensitive Trichomonas vaginalis ATCC 30236 clinical isolate trophozoites assessed as rounded parasite at 50 uM after 2 hrs by scanning electron microscopic analysis; format: functional, organism-based; summary of the method: as §3
[16] = Selectivity index, ratio of CC50 for HMVII cells to IC50 for metronidazole-sensitive Trichomonas vaginalis ATCC 30236 clinical isolate trophozoites after 48 hrs; format: functional; summary of the method: as §6
[17] = Cytotoxicity against african green monkey Vero cells assessed as reduction in cell viability after 48 hrs by MTT assay; format: cell-based; details: chlorocebus sabaeus
Vero = assay: Cytotoxicity against african green monkey Vero cells assessed as reduction in cell viability at 50 uM after 24 to 48 hrs by MTT assay; format: cell-based; details: chlorocebus sabaeus; summary of the method: as §2
Trichomonas vaginalis [18] = assay: Antitrichomonal activity against metronidazole-resistant Trichomonas vaginalis TV-LACM2R clinical isolate trophozoites assessed as reduction in parasite viability at 12.5 uM after 24 hrs by trypan blue dye based hemocytometry in presence of metronidazole; format: functional, organism-based; summary of the method: as §1
Trichomonas vaginalis [19] = assay: Antitrichomonal activity against metronidazole-sensitive Trichomonas vaginalis ATCC 30236 clinical isolate trophozoites assessed as parasite viability after 2 to 12 hrs by FDA/PI dye staining based flow cytometry; format: functional, organism-based; summary of the method: as §5
[20] = Cytotoxicity against african green monkey Vero cells assessed as reduction in cell viability after 24 hrs by MTT assay; format: cell-based; details: chlorocebus sabaeus
[21] = Selectivity index, ratio of CC50 for african green monkey Vero cells to IC50 for metronidazole-sensitive Trichomonas vaginalis ATCC 30236 clinical isolate trophozoites after 48 hrs; format: functional; summary of the method: as §6
Trichomonas vaginalis [22] = assay: Antitrichomonal activity against metronidazole-sensitive Trichomonas vaginalis ATCC 30236 clinical isolate trophozoites assessed as inhibition of parasite growth at 50 uM after 12 to 24 hrs by hemocytometry; format: functional, organism-based
Summary of the method: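 Kinetic growth curve: trophozoites (1.0 × 10^5/mL) were incubated with or without 50 µM for 2, 4, 6, 12, 24, 48, 72 and 96 h. Parasites were counted by hemocytometer and expressed as trophozoites/mL relative to untreated controls.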

[23] = Cytotoxicity against HMVII cells assessed as reduction in cell viability after 24 hrs by MTT assay; format: cell-based, HMV-2; details: human
[24] = Selectivity index, ratio of CC50 for HMVII cells to IC50 for metronidazole-sensitive Trichomonas vaginalis ATCC 30236 clinical isolate trophozoites after 24 hrs; format: functional; summary of the method: as §6
[25] = Cytotoxicity against HMVII cells assessed as reduction in cell viability at 50 uM after 24 hrs by MTT assay; format: cell-based; details: human, hmv-2, 24 h; summary of the method: as §2
Trichomonas vaginalis [26] = assay: Antitrichomonal activity against metronidazole-sensitive Trichomonas vaginalis ATCC 30236 clinical isolate trophozoites assessed as parasite shape disruption at 50 uM after 2 hrs by scanning electron microscopy; format: functional, organism-based; summary of the method: as §3
Trichomonas vaginalis [27] = assay: Antitrichomonal activity against metronidazole-sensitive Trichomonas vaginalis ATCC 30236 clinical isolate trophozoites assessed as parasite viability after 24 hrs by trypan blue dye based hemocytometry; format: functional, organism-based; details: ATCC 30236, 24 h; summary of the method: as §4

## CCCCCC(=O)O[C@H]1CC[C@]2(C)[C@H]3CC=C4[C@@H]5CC(C)(C)CC[C@]5(C)CC[C@@]4(C)[C@]3(C)CC[C@H]2C1(C)C
Trichomonas vaginalis [1]
  Activity: 62.8%

## C=C(C)[C@@H]1CC[C@]2(C)CC[C@]3(C)[C@H](CC[C@@H]4[C@@]5(C)CC[C@H](OC(=O)CCCCC)C(C)(C)[C@@H]5CC[C@]43C)[C@@H]12
Trichomonas vaginalis [1]
  Activity: 71.4%

## CCCCCC(=O)O[C@H]1CC[C@]2(C)[C@H]3CC=C4[C@@H]5[C@@H](C)[C@H](C)CC[C@]5(C)CC[C@@]4(C)[C@]3(C)CC[C@H]2C1(C)C
Trichomonas vaginalis [1]
  Activity: 56.2%

## C[C@H]1[C@H](C)CC[C@]2(C)CC[C@]3(C)C(=CC[C@@H]4[C@@]5(C)CC[C@H](O)C(C)(C)[C@@H]5CC[C@]43C)[C@H]12
Trichomonas vaginalis [1]
  Activity: 76.1%

## CC(=O)O[C@H]1CC[C@]2(C)[C@H]3CC=C4[C@@H]5[C@@H](C)[C@H](C)CC[C@]5(C)CC[C@@]4(C)[C@]3(C)CC[C@H]2C1(C)C
Trichomonas vaginalis [1]
  Activity: 56.4%

## C=C(C)[C@@H]1CC[C@]2(C)CC[C@]3(C)[C@H](CC[C@@H]4[C@@]5(C)CC[C@H](OC(C)=O)C(C)(C)[C@@H]5CC[C@]43C)[C@@H]12 [LUPENYL ACETATE]
Trichomonas vaginalis [1]
  Activity: 59.8%

## C=C(C)[C@@H]1CC[C@]2(C)CC[C@]3(C)[C@H](CC[C@@H]4[C@@]5(C)CC[C@H](O)C(C)(C)[C@@H]5CC[C@]43C)[C@@H]12 [LUPEOL]
Trichomonas vaginalis [1]
  Activity: 117.8%

## Cc1ncc([N+](=O)[O-])n1CCO [METRONIDAZOLE]
Trichomonas vaginalis [2]
  Activity: 80%
Trichomonas vaginalis [1]
  Activity: 0%
Trichomonas vaginalis [3]
  MIC: 73 µM (≈ 12.5 µg/mL)

## CC1(C)CC[C@]2(C(=O)O)CC[C@]3(C)C(=CC[C@@H]4[C@@]5(C)CC[C@H](O)C(C)(C)[C@@H]5CC[C@]43C)[C@@H]2C1 [OLEANOLIC_ACID]
Trichomonas vaginalis [1]
  Activity: 78.3%

## C[C@H]1[C@H](C)CC[C@]2(C(=O)O)CC[C@]3(C)C(=CC[C@@H]4[C@@]5(C)CC[C@H](O)C(C)(C)[C@@H]5CC[C@]43C)[C@H]12 [URSOLIC ACID]
Trichomonas vaginalis [1]
  Activity: 0%
HeLa [4]
  Activity: 90%
Trichomonas vaginalis [5]
  Activity: Active
Trichomonas vaginalis [6]
  Activity: Active
[7]
  CC50 at 48 h: 69.5 µM
[8]
  Activity: 90%
Trichomonas vaginalis [9]
  Activity: Active
Trichomonas vaginalis [10]
  Activity: Active
Trichomonas vaginalis [11]
  Activity: Active
Trichomonas vaginalis [12]
  Activity: 98%
[13]
  Ratio CC50/IC50: 0.9
HeLa [14]
  Activity: 50%
Trichomonas vaginalis [15]
  Activity: Active
[16]
  Ratio CC50/IC50: 1.97
[17]
  CC50 at 48 h: 35.9 µM
Vero
  Activity: 30%
Trichomonas vaginalis [18]
  Activity: Active
Trichomonas vaginalis [19]
  Activity: Active
[20]
  CC50 at 24 h: 31.9 µM
[21]
  Ratio CC50/IC50: 1.02
Trichomonas vaginalis [22]
  growth inhibition (GI): Active
[23]
  CC50 at 24 h: 146 µM
[24]
  Ratio CC50/IC50: 4.13
[25]
  Activity: 60%
Trichomonas vaginalis [26]
  Activity: Active
Trichomonas vaginalis [27]
  IC50: 35.3 µM
  MIC: 50 µM (≈ 22.8 µg/mL)

## CC(=O)O[C@H]1CC[C@]2(C)[C@H]3CC=C4[C@@H]5CC(C)(C)CC[C@]5(C)CC[C@@]4(C)[C@]3(C)CC[C@H]2C1(C)C [beta-AMYRIN ACETATE]
Trichomonas vaginalis [1]
  Activity: 54.5%

## CC1(C)CC[C@]2(C)CC[C@]3(C)C(=CC[C@@H]4[C@@]5(C)CC[C@H](O)C(C)(C)[C@@H]5CC[C@]43C)[C@@H]2C1 [beta-AMYRIN]
Trichomonas vaginalis [1]
  Activity: 84.3%
